Measured values published in ChEMBL document CHEMBL6115033, “Discovery of a Pyrazolopyridinone-Based MYC Inhibitor That Selectively Engages Intracellular c-MYC and Disrupts MYC-MAX Heterodimerization” (J Med Chem, 2025).
pIC50: −log10 of the molar value. Active and inactive are the calls of the source. The rule behind the calls is not given here.

Experiments:
[1] = Antiproliferative activity against human P493-6 cells expressing MYC assessed as inhibition of cell proliferation incubated for 96 hrs by cell titer glo assay; format: functional, cell-based; conditions: P493-6, 96 h
Outline: (§1)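 P493-6 cells (3000/well, RPMI) were seeded overnight at 37 °C, then given compounds at final 0.14–100 µM for 96 h. MYC-off cells were pretreated with 0.1 µg/mL tetracycline for 72 h. Read-out was CellTiter-Glo luminescence after equilibration to room temperature. IC50 was determined in high-MYC and MYC-off cells.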

[2] = system: MDA-MB-468; experiment: Antiproliferative activity against human MDA-MB-468 cells assessed as cell viability incubated for 96 hrs by MTT assay; format: functional, cell-based; conditions: MDA-MB-468, 96 h
Outline: (§2)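 Adherent cells (2000/well) attached overnight, then exposed to compounds at 0.14–100 µM for 96 h in DMEM with 10% FBS. MTT at 0.5 mg/mL for 4 h in the dark, formazan dissolved in DMSO, absorbance at 570 nm. Compounds were freshly prepared in DMSO, with DMSO below 1%.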

[3] = system: MDA-MB-231; experiment: Antiproliferative activity against human MDA-MB-231 cells assessed as cell viability incubated for 96 hrs by MTT assay; format: functional, cell-based; conditions: MDA-MB-231, 96 h; outline: as §2
[4] = Antiproliferative activity against tetracycline-treated human P493-6 cells expressing MYC assessed as inhibition of cell proliferation incubated for 96 hrs by cell titer glo assay; format: functional, cell-based; conditions: P493-6, 96 h; outline: as §1
[5] = system: MCF7; experiment: Antiproliferative activity against human MCF7 cells assessed as cell viability incubated for 96 hrs by MTT assay; format: functional, cell-based; conditions: MCF7, 96 h; outline: as §2
[6] = Induction of apoptosis in human P493-6 cells assessed as late apoptotic cells at 25 uM incubated for 24 hrs by Annexin V/PI staining based flow cytometry analysis (reference value: 6.52 %); format: functional
[7] = Induction of apoptosis in human P493-6 cells assessed as necrotic cells at 25 uM incubated for 24 hrs by Annexin V/PI staining based flow cytometry analysis (reference value: 0.11 %); format: functional
[8] = Induction of apoptosis in human P493-6 cells assessed as early apoptotic cells at 25 uM incubated for 24 hrs by Annexin V/PI staining based flow cytometry analysis (reference value: 2.52 %); format: functional
[9] = Selectivity index, ratio of IC50 for antiproliferative activity against tetracycline-treated human P493-6 cells expressing MYC assessed as inhibition of cell proliferation to IC50 for antiproliferative activity against human P493-6 cells expressing MYC assessed as inhibition of cell proliferation; format: functional
Outline: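 MYC-off P493-6 cells obtained by 72 h pretreatment with 0.1 µg/mL tetracycline and compared with untreated MYC-high cells. Cells seeded at 3000 per 100 uL, held overnight at 37 °C, then treated at 0.14–100 uM final for 96 h. Viability read by CellTiter-Glo luminescence. IC50 values determined in both states and compared as a selectivity index.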

[10] = Induction of apoptosis in human P493-6 cells assessed as viable cells at 25 uM incubated for 24 hrs by Annexin V/PI staining based flow cytometry analysis (reference value: 90.8%); format: functional; conditions: read-out: Activity
[11] = system: P493-6; experiment: Antiproliferative activity against tetracycline-treated human P493-6 cells expressing MYC assessed as inhibition of cell proliferation at 25 uM incubated for 96 hrs by cell titer glo assay; format: functional, cell-based
Outline: (§3)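 P493-6 cells, either untreated (high MYC) or MYC-off after 0.1 µg/mL tetracycline for 72 h, were exposed to 25 µM for 96 h. Read-out was % survival by CellTiter-Glo luminescence. Mean ± SD, n = 6, unpaired t-test.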

[12] = molecular target: T1, c-Myc/c-Max (Homo sapiens) (UniProt P01106+P61244); experiment: Disruption of MYC-MAX interaction in human MDA-MB-468 cells assessed as reduction in myc level at 25 uM; format: cell-based
[13] = molecular target: T1, c-Myc/c-Max (Homo sapiens); experiment: Disruption of MYC-MAX interaction in human P493-6 cells assessed as reduction in myc level at 25 uM; format: cell-based
[14] = system: P493-6; experiment: Antiproliferative activity against human P493-6 cells expressing MYC assessed as inhibition of cell proliferation at 25 uM incubated for 96 hrs by cell titer glo assay; format: functional, cell-based; outline: as §3

T1 sequence (P01106 whole entry): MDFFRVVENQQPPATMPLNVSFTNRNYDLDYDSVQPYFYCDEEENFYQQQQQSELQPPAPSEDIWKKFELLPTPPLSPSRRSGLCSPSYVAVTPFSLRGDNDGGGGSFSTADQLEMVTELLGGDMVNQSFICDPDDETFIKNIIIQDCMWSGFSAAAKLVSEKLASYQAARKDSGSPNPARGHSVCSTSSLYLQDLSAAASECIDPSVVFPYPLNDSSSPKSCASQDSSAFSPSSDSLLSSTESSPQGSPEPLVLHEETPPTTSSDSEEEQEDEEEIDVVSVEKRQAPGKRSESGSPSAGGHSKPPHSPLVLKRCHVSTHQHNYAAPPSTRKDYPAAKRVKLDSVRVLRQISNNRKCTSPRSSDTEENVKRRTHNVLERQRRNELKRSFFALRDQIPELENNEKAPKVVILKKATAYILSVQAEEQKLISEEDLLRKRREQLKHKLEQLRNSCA
T1 sequence (P61244 2-160 partner limits assumed): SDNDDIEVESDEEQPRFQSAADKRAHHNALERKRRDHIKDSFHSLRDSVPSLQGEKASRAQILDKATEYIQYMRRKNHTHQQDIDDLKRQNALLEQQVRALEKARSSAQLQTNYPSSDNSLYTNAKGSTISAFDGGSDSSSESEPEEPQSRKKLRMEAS

pIC50 [2] | pIC50 [3] | pIC50 [5] | Activity [12] | Activity [13] | SMILES | pIC50 [1] | pIC50 [4] | Activity [6] [%] | Activity [7] [%] | Activity [8] [%] | Ratio IC50 [9] | viability at 25 µM [10] [%] | Activity [11] | Activity [14]
4.10 | < 4.00 | 5.03 |  |  | N#Cc1cc2c(-c3ccc(F)cc3)nn(-c3ccc(F)cc3)c2[nH]c1=O | < 4.00 | < 4.00 |  |  |  |  |  |  | 
4.40 | 4.35 |  |  |  | CCc1ccc(/C=C2/SC(=S)NC2=O)cc1 | 4.45 | 4.23 | 8.06 | 0.062 | 2.54 | 1.7 | 89.3 |  | 
5.10 | 5.01 | 5.03 |  |  | COc1ccc(-n2nc(-c3ccc(C)cc3)c3cc(C#N)c(=O)[nH]c32)cc1 | 4.29 | 4.12 |  |  |  | 1.5 |  |  | 
4.15 | 4.23 | < 4.00 |  |  | Cc1ccc(-c2nn(-c3ccc(Cl)cc3)c3[nH]c(=O)c(C#N)cc23)cc1 |  |  |  |  |  |  |  |  | 
4.88 | 5.26 | 4.91 | Active | Active | N#Cc1cc2c(-c3ccc(Br)cc3)nn(-c3ccccc3)c2[nH]c1=O | 4.81 | 4.44 |  |  |  | 2.3 |  | Active | Active
4.48 | 4.42 | 4.78 |  |  | COc1ccc(-c2nn(-c3ccccc3)c3[nH]c(=O)c(C#N)cc23)cc1 | 4.68 | < 4.00 |  |  |  | >4 |  |  | 
4.49 | 4.46 | 4.69 |  |  | Cc1ccc(-c2nn(-c3ccccc3)c3[nH]c(=O)c(C#N)cc23)cc1 | 4.68 | 4.29 |  |  |  | 2.4 |  |  | 
